# The list is not random: actives were taken first. Their share in the collection is about 2.4%.
# Jurkat NFkB inh – inhibitors of the PMA/ionomycin-induced NF-kB reporter in Jurkat cells; PMA/ionomycin-induced NF-kB luciferase reporter, luminescence; inhibition, % at 4 µM; 0.53% of 330,000 active; in the data active means inhibition above about 50%
# 697 NFkB inh – lowers PMA/ionomycin-induced NF-kB signal in 697 B cells. inhibition, % at 4 µM. 0.33% of 330,000 active. 697 B-cell NF-kB luciferase reporter, 16 h; in the data active means inhibition above about 35%
# aDG glyco up – alpha-DG glycosylation activation; Pro5-aDG cells, alpha-DG glycosylation AlphaScreen (IIH6); 0% Pro5, 100% B10-LARGE cell signal; 0.22% of 360,000 active; activation, % at 10 µM; AID 624168;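 active means activation of at least 8% versus controls, or a plate z-score of at least 8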;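 further: Pro5 are CHO cells carrying HIG-tagged alpha-DG that lacks glycosylation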
# NR2E3 ag-1 – agonists of human nuclear receptor NR2E3. Q9Y5X4. GST-NR2E3/biotin-RetCOR TR-FRET, 1536-well. 0.12% of 320,000 active. inhibition of corepressor binding, % at 4.78 µM;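 active means percent inhibition above the cutoff of mean plus 3 SD of all tested compounds, set per screening campaign, cut at about 20% in these data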;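 further: 0% = DMSO wells and 100% = biotin wells as full block of FRET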
# Target sequence (Q9Y5X4 whole entry, looked up): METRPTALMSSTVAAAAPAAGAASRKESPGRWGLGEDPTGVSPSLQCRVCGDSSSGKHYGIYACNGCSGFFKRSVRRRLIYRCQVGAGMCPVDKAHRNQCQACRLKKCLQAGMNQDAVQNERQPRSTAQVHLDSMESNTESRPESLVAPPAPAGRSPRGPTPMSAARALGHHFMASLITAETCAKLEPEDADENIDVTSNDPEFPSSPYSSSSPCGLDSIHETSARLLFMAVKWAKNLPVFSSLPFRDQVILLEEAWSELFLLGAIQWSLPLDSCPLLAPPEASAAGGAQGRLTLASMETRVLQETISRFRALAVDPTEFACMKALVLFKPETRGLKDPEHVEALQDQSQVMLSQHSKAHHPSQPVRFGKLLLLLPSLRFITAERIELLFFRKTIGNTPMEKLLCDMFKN
#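 Test system: GST-NR2E3 and biotin-RetCOR proteins | Quantity: 1.35 nM GST-tagged NR2E3 final | Medium: Tris pH 7.5 | Also added: 7 nM biotin-RetCOR | Dosing: Compound at 4.8 µM, single dose | Timing: 5 h at 4 °C | Detection: Time-resolved FRET | Read-out basis: Percent inhibition | Benchmarks: Biotin wells as high control, 0.6% DMSO wells as low control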
# NR2E3 ag-2 – activates human NR2E3 receptor | Q9Y5X4 | CHO-S Gal4-NCOR/VP16-NR2E3 two-hybrid, luciferase | inhibition of corepressor binding, % at 3.98 µM | 0.35% of 360,000 active;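 active means inhibition above the mean of all tested compounds plus 3 SD, cut at about 70% in these data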;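 further: 0% = DMSO with NR2E3 transfected cells and 100% = cells lacking NR2E3 construct; higher means lower luciferase signal from less NR2E3 corepressor binding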
# MPTP inh – inhibitors of mitochondrial permeability transition pore; isolated mouse mitochondria, Ca2+ swelling absorbance, 30 min; inhibition, % at 10 µM; 1.4% of 360,000 active; AID 602449;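 active means inhibition of 50% or more, scaled per plate between neutral and stimulator controls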;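 further: 0% = DMSO wells given calcium and 100% = 1 mM EGTA wells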
# 697 NFkB conf – inhibitors of the PMA/ionomycin-induced NF-kB reporter in 697 B cells, retest. shares compounds with 697 NFkB inh. 35% of 2,000 active. 697 B-cell NF-kB luciferase, 16 h. inhibition, % at 4 µM; in the data active means inhibition mostly above about 28%, no sharp cut-off; inactive means mostly below about 22%
# Numbers without * were called inactive; i = inactive; nt = no result given.
SMILES,Jurkat NFkB inh,697 NFkB inh,aDG glyco up,NR2E3 ag-1,NR2E3 ag-2,MPTP inh,697 NFkB conf
Cc1nn(Cc2ccc([N+](=O)[O-])cc2)c(=O)n1-c1cccc(Cl)c1,-5,8,0,1,5,-1,nt
Cc1ccc(NC(=O)c2ccc(CNc3c(N4CCC(C)CC4)c(=O)c3=O)cc2)cc1,16,50*,0,1,-22,1,16
COc1ccc(S(=O)(=O)N2CCCCC2)cc1NC(=O)CCCOc1ccc(C)cc1,-1,1,0,4,-14,0,nt
Cc1cc(C)c2c(NC(=S)NC(=O)c3ccccc3)n[nH]c2n1,0,-3,0,0,-18,-2,nt
Cc1ccc(N=Nc2ccc(O)cc2)c(Br)c1,-117,-316,0,0,-170,6,-222
CCN(CC)c1ccc2cc(NC(=O)CCC(=O)O)c(=O)oc2c1,21,80*,0,-1,41,-2,72*
CCCCCCCCCCCn1nnnc1N,nt,nt,1,nt,11,1,nt
Fc1ccccc1-c1nc(-c2ccccc2)no1,-120,-272,0,-1,-158,0,-227
COc1ccc(-c2noc(-c3ccc(Cl)cc3)n2)cc1,-139,-143,nt,-2,nt,nt,nt
Cc1ccc(NC(=O)COC(=O)c2c(-c3ccccc3)noc2C)cc1,6,18,0,2,-7,0,nt
COc1cc(OC)c2c(-c3cccc(-c4ccc(O)cc4)c3)cc(=O)oc2c1,nt,-16,0,nt,39,-1,nt
COc1ccc(CCNC(=O)c2cc(-c3ccco3)on2)cc1OC,-23,50*,0,0,-25,0,18
Cc1ccc(-c2nn3c(C)nnc3c3ccccc23)cc1S(=O)(=O)N1CCN(CCO)CC1,-16,37*,0,0,-15,1,37*
Cc1nnc2c3ccccc3c(-c3ccccc3)nn12,-7,43*,0,-1,0,0,32*
S=C(NCc1ccccn1)Nc1ccc(Br)cc1Cl,-58,-65,0,1,-50,0,nt
Cc1ccc(Cl)cc1NS(=O)(=O)c1ccccc1,nt,nt,0,nt,-19,0,nt
CCn1cc(C(=O)O)c(=O)c2cnc(N3CCN(C(=S)NC(=O)c4ccc(Br)cc4)CC3)nc21,9,84*,nt,-2,nt,nt,26*
CCCCc1nnc(NC(=O)c2oc3ccc(OC)cc3c2C)s1,-3,-31,0,3,-47,0,nt
CCN(CC(=O)Nc1c(F)cccc1F)C(=O)c1cc(S(=O)(=O)N2CCOCC2)ccc1N1CCCC1,21,40*,0,-2,25,-1,32*
COc1cccc(NC(=O)CN2C(=O)NC(C)(CC(C)C)C2=O)c1 (stereo not given),-14,17,0,0,0,0,nt
CN(CCC1CCOCC1)C(=O)CC1C(=O)NCCN1Cc1c(F)cccc1Cl (stereo not given),-5,17,0,-1,-14,0,nt
O=C(COc1ccc(Br)cc1Br)NC(=O)NC1CCCC1,-73,-66,0,-4,-136,3,nt
Cc1ccc(-c2nn3c(C)nnc3c3ccccc23)cc1S(=O)(=O)NCc1ccco1,0,43*,0,0,28,4,43*
O=[N+]([O-])c1cccc(S(=O)(=O)N2CN(c3ccc(Br)cc3)c3nc4ccccc4nc32)c1,-16,-12,0,nt,-41,4,nt
S=C(NCc1ccc2c(c1)OCO2)Nc1ccc2nsnc2c1,-15,-27,2,-6,-90,1,nt
SMILES,Jurkat NFkB inh,697 NFkB inh,aDG glyco up,NR2E3 ag-1,NR2E3 ag-2,MPTP inh,697 NFkB conf
COc1ccc(-c2nn(C)c3sc(C(=O)N4CCOCC4)cc23)cc1OC,16,37*,0,-1,10,0,4
Cc1oc(-c2ccccc2Cl)nc1CSCC(=O)N1CCCC1,-32,i,0,1,-1,1,i
c1ccc(Nc2nc(N3CCCC3)nc(N3CCOCC3)n2)cc1,5,17,0,-1,44,0,nt
O=S(=O)(/C(=C/c1ccc(C(F)(F)F)cc1)c1nc2ccccc2[nH]1)c1ccccc1,nt,nt,-1,0,28,7,nt
CN(C)C(=O)CCc1nc(-c2ccc(C(C)(C)C)cc2)no1,-67,81*,0,1,70,-3,77*
Cc1ccc(C(=O)Nc2ccc(C(=O)/C=C/c3cccs3)cc2)cc1,-56,-55,0,0,-94,9,nt
COc1ccc(CCNC(=O)c2cc(C(=O)c3cc(Cl)ccc3O)cn(CCc3ccc(OC)cc3)c2=O)cc1,-24,-16,-1,0,-8,30,nt
Brc1ccc(-c2ncc(-c3ccccc3)cn2)cc1,-150,-289,0,1,-67,10,-210
COc1ccc(S(=O)(=O)Nc2ccc(F)c(F)c2)cc1C(=O)N1CCOCC1,-12,8,0,5,-33,0,nt
O=C(OCC(=O)N1CCN(C(=O)COC(=O)c2ccc(O)cc2O)CC1)c1ccc(O)cc1O,-1,39*,0,-3,-17,-3,12
CC(C)(C)c1ccc(-c2noc(CCC(=O)N3CCOCC3)n2)cc1,-63,52*,0,-6,-21,1,37*
Cc1ccc(CSc2nnc(SCC(=O)N/N=C/C=C/c3ccccc3[N+](=O)[O-])s2)cc1,-7,66*,0,-2,25,27,55*
O=C(O)C1CCN(C(=O)CSc2nc3cc(Cl)ccc3c(=O)n2Cc2ccccc2)CC1,5,17,0,3,-47,1,nt
CCc1nnc(NC(=O)c2ccc(S(=O)(=O)N(C)c3ccccc3)cc2)o1,7,8,0,3,16,1,nt
OCCCNc1ncnc2[nH]ncc12,nt,nt,0,nt,-14,-1,nt
CCN(CC)c1ccc(C(=O)NNC(=O)CCl)cc1,-8,5,0,-3,-10,2,nt
O=C1CC(c2ccc3c(c2)OCCO3)Oc2ccc([N+](=O)[O-])cc21 (stereo not given),-130,-256,0,2,-27,5,-228
CC(O)CNc1ncnc2nc[nH]c12 (stereo not given),5,12,0,1,-18,-3,nt
Cc1cccc(NC(=O)CSc2nnc(-c3cc(C)n(-c4ccccc4)c3C)o2)c1C,-12,71*,0,1,-21,-5,25
COc1ccc(N2CCN(C(=O)c3ccccc3NS(=O)(=O)c3ccccc3)CC2)cc1,-21,-48,0,0,-7,-2,nt
Cn1c(=O)c2c(SCC(=O)Nc3ccccc3F)nc(-c3ccccc3F)nc2n(C)c1=O,7,48*,0,0,-2,1,12*

# Compound activity from PubChem BioAssay.
